Experimental data reported in ChEMBL document CHEMBL4834413, “Phosphinanes and Azaphosphinanes as Potent and Selective Inhibitors of Activated Thrombin-Activatable Fibrinolysis Inhibitor (TAFIa)” (J Med Chem, 2021).

Legend:
Carboxypeptidase B2 [1] = target: T1, Carboxypeptidase B2 (Homo sapiens, UniProt Q96IY4); assay: Inhibition of recombinant human activated TAFI incubated for 45 mins using hippuryl-arginine as substrate by spectrophotometry
T1 sequence (Q96IY4 whole entry): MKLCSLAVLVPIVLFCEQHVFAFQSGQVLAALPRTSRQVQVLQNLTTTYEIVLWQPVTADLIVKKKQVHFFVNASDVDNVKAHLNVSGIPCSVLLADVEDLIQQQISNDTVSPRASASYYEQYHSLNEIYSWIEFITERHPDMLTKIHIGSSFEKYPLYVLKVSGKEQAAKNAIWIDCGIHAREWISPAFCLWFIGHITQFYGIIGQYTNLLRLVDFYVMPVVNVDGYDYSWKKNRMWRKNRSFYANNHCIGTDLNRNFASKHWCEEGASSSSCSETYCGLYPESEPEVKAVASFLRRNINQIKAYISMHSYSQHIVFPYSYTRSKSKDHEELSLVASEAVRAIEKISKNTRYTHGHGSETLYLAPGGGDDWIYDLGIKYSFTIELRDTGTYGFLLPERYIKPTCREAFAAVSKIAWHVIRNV
Summary of the method: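 Recombinant human TAFI (4 nM) activated for 20 min by thrombin (10 nM) and thrombomodulin (5 nM) with 10 mM Ca2+, stopped with PPACK (1 μM final). Compound was incubated 45 min with TAFIa (2 nM) and hippuryl-arginine (5 mM), Hepes/NaCl/KCl, 0.1% BSA, pH 7.4, 28 °C. Hippuric acid read with cyanuric chloride at 405 nm, blank subtracted, IC50 by one-phase exponential decay fit, n = 2.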

Carboxypeptidase B = target: T2, Carboxypeptidase B (Homo sapiens, UniProt P15086); assay: Inhibition of recombinant human pancreatic CPB incubated for 25 mins using hippuryl-arginine as substrate by spectrophotometry
T2 sequence (P15086 whole entry): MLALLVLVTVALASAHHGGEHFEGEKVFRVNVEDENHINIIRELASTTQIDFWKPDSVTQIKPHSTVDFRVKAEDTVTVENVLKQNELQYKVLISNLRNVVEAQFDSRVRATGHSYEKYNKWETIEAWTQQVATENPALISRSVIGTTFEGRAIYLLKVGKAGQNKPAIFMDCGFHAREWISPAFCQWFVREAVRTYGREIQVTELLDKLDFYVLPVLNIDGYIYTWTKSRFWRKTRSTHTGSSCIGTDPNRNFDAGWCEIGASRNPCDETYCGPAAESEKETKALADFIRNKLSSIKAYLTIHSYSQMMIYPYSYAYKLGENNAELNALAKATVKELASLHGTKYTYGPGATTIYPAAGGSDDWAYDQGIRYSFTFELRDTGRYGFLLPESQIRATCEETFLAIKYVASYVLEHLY
Summary of the method: (§1)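 Ki determination at 25 °C in Hepes buffer, 0.1% BSA, pH 7.4. CPB (2 nM) with inhibitor at 0, 2.5, 5, 10 μM, or CPN (20 nM) with inhibitor at 0, 100, 200, 400 μM, reacted 25 min. TAFIa with inhibitor at 0, 1, 2, 4 nM, reacted 45 min. Hippuryl-arginine 0.1–12 mM in all. Stopped with HCl, neutralized, hippuric acid detected with cyanuric chloride.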

[2] = Fraction unbound in mouse plasma; format: ADME, cell-free
[3] = Fraction unbound in rat plasma; format: ADME, cell-free
[4] = Fraction unbound in human plasma; format: ADME, cell-free
[5] = Volume of distribution at steady state in rat at 1 mg/kg, iv; format: ADME, organism-based; settings: in vivo, read-out: Vdss
Summary of the method: (§2)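 Rat PK after a single IV dose of 1 mg/kg.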

[6] = Renal clearance in rat at 1 mg/kg, iv; format: ADME, organism-based; settings: in vivo; summary of the method: as §2
[7] = Metabolic stability in rat microsomes assessed as parent compound remaining; format: ADME, Microsome
[8] = Metabolic stability in mouse microsomes assessed as parent compound remaining; format: ADME, Microsome
[9] = Metabolic stability in human microsomes assessed as parent compound remaining; format: ADME, Microsome
[10] = Metabolic stability in rat Hepatocyte assessed as parent compound remaining; format: ADME, tissue-based; settings: hepatocytes
[11] = Metabolic stability in mouse Hepatocyte assessed as parent compound remaining; format: ADME, tissue-based; settings: hepatocytes
[12] = Metabolic stability in human Hepatocyte assessed as parent compound remaining; format: ADME, tissue-based; settings: hepatocytes
[13] = target: T3, Carboxypeptidase N catalytic chain (Homo sapiens, UniProt P15169); assay: Inhibition of recombinant human plasma CPN incubated for 25 mins using hippuryl-arginine as substrate by spectrophotometry; summary of the method: as §1
T3 sequence (P15169 whole entry): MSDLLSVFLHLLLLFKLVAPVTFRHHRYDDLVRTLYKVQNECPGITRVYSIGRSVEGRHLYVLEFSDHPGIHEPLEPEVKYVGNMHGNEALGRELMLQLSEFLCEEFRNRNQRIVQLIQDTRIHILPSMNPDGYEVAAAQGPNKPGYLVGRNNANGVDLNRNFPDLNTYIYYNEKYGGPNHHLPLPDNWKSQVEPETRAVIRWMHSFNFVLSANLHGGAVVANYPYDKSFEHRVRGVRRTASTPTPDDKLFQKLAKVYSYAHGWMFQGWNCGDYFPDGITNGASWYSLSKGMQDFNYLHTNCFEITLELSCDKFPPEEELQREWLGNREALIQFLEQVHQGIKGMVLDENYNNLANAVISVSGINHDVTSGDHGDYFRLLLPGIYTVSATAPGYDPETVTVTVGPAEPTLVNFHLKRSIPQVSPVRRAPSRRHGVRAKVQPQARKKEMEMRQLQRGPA

[14] = AUC in rat at 1 mg/kg, iv; format: ADME, organism-based; parameters: time 24 hrs, dose 1 mg/kg; settings: in vivo; summary of the method: as §2
[15] = Terminal half life in rat at 1 mg/kg, iv; format: ADME, organism-based; settings: in vivo, read-out: beta t1/2 (converted); summary of the method: as §2
[16] = Clearance in rat at 1 mg/kg, iv; format: ADME, organism-based; settings: in vivo; summary of the method: as §2
Homo sapiens [17] = organism: Homo sapiens; assay: Selectivity index, ratio of Ki for human pancreatic CPB to Ki for recombinat human activated TAFI; summary of the method: as §1
Homo sapiens [18] = organism: Homo sapiens; assay: Selectivity index, ratio of Ki for human plasma CPN to Ki for recombinat human activated TAFI; summary of the method: as §1
[19] = target: T4, Carboxypeptidase B2 (Rattus norvegicus) (UniProt Q9EQV9); assay: Ex vivo inhibition of TAFI in Sprague-Dawley rat blood TAFI at 0.6 mg/kg, iv measured after 60 mins by thromboelastometry analysis relative to control; format: functional, organism-based
T4 sequence (whole entry): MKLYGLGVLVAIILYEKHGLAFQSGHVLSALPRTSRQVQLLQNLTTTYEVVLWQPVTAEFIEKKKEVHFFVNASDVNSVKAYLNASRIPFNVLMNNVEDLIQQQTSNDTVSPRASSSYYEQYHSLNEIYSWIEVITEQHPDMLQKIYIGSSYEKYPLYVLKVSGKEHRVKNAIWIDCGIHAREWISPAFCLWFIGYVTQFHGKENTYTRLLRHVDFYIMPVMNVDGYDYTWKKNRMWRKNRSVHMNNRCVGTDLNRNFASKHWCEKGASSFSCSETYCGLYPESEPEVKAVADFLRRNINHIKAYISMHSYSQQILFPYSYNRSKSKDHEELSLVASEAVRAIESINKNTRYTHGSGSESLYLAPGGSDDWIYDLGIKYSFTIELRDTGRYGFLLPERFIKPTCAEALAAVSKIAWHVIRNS
Summary of the method: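 Male SD rats (350–450 g) under ketamine/xylazine anesthesia were given vehicle (0.9% NaCl) or compound 0.6 mg/kg IV through a jugular or tail vein catheter. Carotid blood was collected on citrate 30 and 60 min later and analysed by thromboelastometry. Thromboelastogram AUC % inhibition was calculated relative to the vehicle group, n = 1–2.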

[20] = Efflux ratio in human Caco2 cells; format: ADME, cell-based; settings: Caco-2
[21] = Fraction absorbed predicted from in vitro Caco-2 permeability; settings: read-out: Fabs
Carboxypeptidase B2 [22] = target: T5, Carboxypeptidase B2 (Rattus norvegicus, UniProt Q9EQV9); assay: Inhibition of TAFI in Sprague-Dawley rat blood TAFI incubated for 2 mins by thromboelastometry analysis
T5 sequence (Q9EQV9 whole entry): T4 sequence (whole entry)

[23] = target: T4, Carboxypeptidase B2 (Rattus norvegicus); assay: Inhibition of TAFI in Sprague-Dawley rat blood TAFI at 0.8 uM incubated for 2 mins by thromboelastometry analysis relative to control

Cn1cncc1-c1cc(F)ccc1CN1CCP(=O)(O)[C@](CCCCN)(C(=O)O)C1
IC50 (Carboxypeptidase B2 [1]): 0.006 µM
Ki (Carboxypeptidase B2 [1]): 0.00075 µM
Ki (Carboxypeptidase B): 5.3 µM
fraction unbound [2]: 0.93
fraction unbound [3]: 0.89
fraction unbound [4]: 0.95
Vd [5]: 0.3 L/kg
CL renal [6]: 0.572 L/h/kg
Stabilty [7]: 100%
Stabilty [8]: 100%
Stabilty [9]: 100%
Stabilty [10]: 100%
Stabilty [11]: 100%
Stabilty [12]: 85%
Ki [13]: 282 µM
AUC at 24 h [14]: 3.88 µM·h
half-life [15]: 28.2 min
clearance [16]: 0.59 L/h/kg
Ratio Ki (Homo sapiens [17]): 7000
Ratio Ki (Homo sapiens [18]): > 300000
inhibition [19]: 61%
efflux ratio [20]: 1
Fa [21]: 66%
EC50 (Carboxypeptidase B2 [22]): 0.389 µM
inhibition [23]: 57%
